The record followed here is the RNAGym collection of RNA variant scans (doi:10.1126/science.aae0568).

B1: tRNA (parent)
chain: GUUCCGUUGGCGUAAUGGUAACGCGUCUCCCUCCUAAGGAGAAGACUGCGGGUUCGAGUCCCGUACGGAACG

This sample holds only a part of the variants without activity. A value given as a limit tells only on which side of the number the result lay.

In this series the parent is B1. In words: yeast fitness relative to wild type (ratio to wild type); higher = fitter; tRNA-Arg(CCU), competitive growth, 37 C, YPD. The method, boiled down:
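A pool of Saccharomyces cerevisiae strains, each with a tRNA-Arg(CCU) gene variant at the native genomic locus, was competed in YPD at 37°C for 24 hours across six parallel replicates. The variants had been chemically synthesised at a 3% per-site mutation rate over 69 sites, and gene amplicons before and after competition were read by 100-nucleotide paired-end sequencing. Darwinian fitness relative to wild type rested on changes in genotype frequencies. Genotypes required ≥ 100 starting reads, and estimates < 0.5 were set to 0.5.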
Turning to GUUCCGUUGGCGUAAUGGUAACGCGUCACCCUCCUAAGGAGAAGACUGGGGGUUCGGGUCCCGUACGGAACG [U28A C49G A57G], the yeast fitness is ≤ 0.5.
With GUUCCGUUGGCGUAAUGGUAACGCGUCACCCUCCUAAGAAGAAGACUGCGGGUUCGAGUCCCGGACGGAACG [U28A G39A U64G], the yeast fitness is ≤ 0.5.
For GUUCCGUUGGCGUAAUGGUAACGCGUCACCCUACUAAGGAGAAGACUGCGGAUUCGAGUCCCGUACGGAACG [U28A C33A G52A], the yeast fitness was ≤ 0.5.
As to GUUCCGUUGGCGUAAUGGUAACGCGUCAGCUUCCUAAGGAGAAGACUGCGGGUUCGAGUCCCGUACGGUACG [U28A C29G C31U A69U], the yeast fitness is ≤ 0.5.
To GUUCCGUUGGCGUAAUGGUAACGCGUCACCAUCCUAAGGAGAAGACUGCGGGUUCGAGUCCCGUACGGAACG [U28A C31A] belongs 0.687; to GUUCCGUUGGCGUAAUGGUAACGCGUCACCUUCCUAAGGAGAAGACUGCGGGUUCGAGUCCCGUAAGGAACG [U28A C31U C66A], ≤ 0.5.
GUUCCGUUGGCGUAAUGGUAACGCGUCACCCUCCUAAGGAGAAGACUGCGGGUUCGAGUGCCGUAGGGGACG [U28A C60G C66G A69G]: the yeast fitness is ≤ 0.5.
As for GUUCCGUUGGCGUAAUGGUAACGCGUCACCCUCUUAAGGUGAAGUCUGCGGGUUCGAGUCCCGUAUGGAACG [U28A C34U A40U A45U C66U], the yeast fitness was ≤ 0.5.
With GUUCCGUUGGCGUAAUGGUAACGCGUCACCCUCCUAAGGAGAAGACUGCGGGUUCGAGUCCCGUACGAAACG [U28A G68A], the yeast fitness was 0.581.
To GUUCCGUUGGCGUAAUGGUAACGCGUCACCCUCGUAAGGAGAAGACUGCGGGUUCGAGUCCCGUACGGAACG [U28A C34G] belongs 0.707.
Take GUUCCGUUGGCGUAAUGGUAACGCGUCACCCUCUUAAGGAGAAGACUGCGGGUUCGGGUCCCGUAUGGAACG [U28A C34U A57G C66U]: the yeast fitness is ≤ 0.5.
With GUUCCGUUGGCGUAAUGGUAACGCGUCACCCUUCUAAGGAGAAGACUGCGGGUUGGAGUCCCGUACGGAACG [U28A C33U C55G], the yeast fitness is ≤ 0.5.
To GUUCCGUUGGCGUAAUGGUAACGCGUCACCAUCCUCAGGAGAAGGCUCCGGGUUCGAGUCCCGUACGGAACG [U28A C31A A36C A45G G48C] belongs 0.619; to GUUCCGUUGGCGUAAUGGUAACGCGUCACCGUCCUAAGGAGAAGACUGCGGGUUCGGGUCCUGUACGGAACG [U28A C31G A57G C62U], ≤ 0.5; to GUUCCGUUGGCGUAAUGGUAACGCGUCAUCCUCCUAAGGAGAAGCCUGCGGGUUCGAGUCCCGUACGGCACG [U28A C29U A45C A69C], 0.541.
As to GUUCCGUUGGCGUAAUGGUAACGCGUCACCCUCCUAAGGAGAAGACUCCGGGUUCGAGUCCCGUACGGUUCG [U28A G48C A69U A70U], the yeast fitness is ≤ 0.5.
As for GUUCCGUUGGCGUAAUGGUAACGCGUCACCCUCCUAAGGAGAAGACUGCGGGUUGGAGUCCCGUACGGAGCG [U28A C55G A70G], the yeast fitness was ≤ 0.5.
For the variant GUUCCGUUGGCGUAAUGGUAACGCGUCACCCUGCUAAGGAGACGACUGCGGGUUCGCGUCCCGUACAGUACG [U28A C33G A43C A57C G67A A69U], the yeast fitness is ≤ 0.5.
For the variant GUUCCGUUGGCGUAAUGGUAACGCGUCACCCUCCUAAGGAGAAGACUGCGGGUUAGAGUCCCGUACGGAACG [U28A C55A], the yeast fitness came out at 0.52.
With GUUCCGUUGGCGUAAUGGUAACGCGUCACCCUCCUAAGGAGAAGACUGCGGGUUGGAGUCCCGUACGGAACG [U28A C55G] the figure was 0.537.
For GUUCCGUUGGCGUAAUGGUAACGCGUCACCCUCCUAAGGAGAAGACUGCGGGUUUGAGUCCCGUACGGAACG [U28A C55U], the yeast fitness came out at 0.739.
To GUUCCGUUGGCGUAAUGGUAACGCGUCACCAUCCUAAGGAGCAGUCUGCGAGUUCGAGUCCCGAACGGAACG [U28A C31A A42C A45U G51A U64A] belongs 0.512; to GUUCCGUUGGCGUAAUGGUAACGCGUCACCCUGCUUAGGGGAAGACUGCGGGUCCGAGUCCCGUUCGGAACG [U28A C33G A36U A40G U54C A65U], ≤ 0.5; to GUUCCGUUGGCGUAAUGGUAACGCGUCAGCCUUGUAAGGAGUAGACUGCGGGUUCGAGUCCCGUACGGAACG [U28A C29G C33U C34G A42U], 0.536.
As for GUUCCGUUGGCGUAAUGGUAACGCGUCAGCCUCCUCAGGAGAAGACUGCGGGUUCGAGUCCCGUACGGAACG [U28A C29G A36C], the yeast fitness worked out at 0.516.
GUUCCGUUGGCGUAAUGGUAACGCGUCAGCCUCCUAAGGAGAAGACUGCGAGUUCAAGUCCCGUACCGAACG [U28A C29G G51A G56A G67C]: the yeast fitness was 0.585.
GUUCCGUUGGCGUAAUGGUAACGCGUCACCCUCCUAAGGAGAAGGCUGCGGGUUCGAGUCCCGUACGGAACG [U28A A45G]: the yeast fitness was found to be 0.762.
With GUUCCGUUGGCGUAAUGGUAACGCGUCACCAUCCUAAGGAGCAGUCUACGAGUUCGAGUCCCGAACGGAACG [U28A C31A A42C A45U G48A G51A U64A], the yeast fitness was ≤ 0.5.
Regarding GUUCCGUUGGCGUAAUGGUAACGCGUCACCCUCCUAAGGAGAAGACUCCGGGUUCGAGUCCCGUACGGACCG [U28A G48C A70C], the yeast fitness is ≤ 0.5.
For the variant GUUCCGUUGGCGUAAUGGUAACGCGUCAGCCUCCUAAGGAGAAGACUGCGGGUUCGAGUCCCGUACGCAACG [U28A C29G G68C], the yeast fitness was ≤ 0.5.
In the case of GUUCCGUUGGCGUAAUGGUAACGCGUCACCCUCCUAAGGAGAAGACUGCGGGUUCGAGUCCCGUACCGAACG [U28A G67C], the yeast fitness was 0.774.
GUUCCGUUGGCGUAAUGGUAACGCGUCACCCUCCUAAGGUGAAGACUGCGGGUUCGAGUCCCGUACGGAACG [U28A A40U]: the yeast fitness is 0.984.
GUUCCGUUGGCGUAAUGGUAACGCGUCAGCCUUGUAAGGAGAAGACUGCGGGUUCGAGUCCAGUACGGGACG [U28A C29G C33U C34G C62A A69G]: the yeast fitness is ≤ 0.5.
Consider GUUCCGUUGGCGUAAUGGUAACGCGUCAGCCUACUAAGGAGUAGACUGCGGGUUCGAGUCCCGUACGGAUCG [U28A C29G C33A A42U A70U], for which the yeast fitness was 0.531.
As to GUUCCGUUGGCGUAAUGGUAACGCGUCACCCUCCUAAGGAGAAGACUGCGGGUUCGAGUACCGUACGGAACG [U28A C60A], the yeast fitness came to 0.535.
As for GUUCCGUUGGCGUAAUGGUAACGCGUCACCCUCCUAAGGAGAAGACUGCGGGUUCGAGUGCCGUACGGAACG [U28A C60G], the yeast fitness was 0.572.
As to GUUCCGUUGGCGUAAUGGUAACGCGUCACCCUCCUAAGGAGAAGACUGCGGGUUCGAGUCCCGUGCGGAACG [U28A A65G], the yeast fitness was 0.791.
